Bioassay records as filed in PubChem BioAssay.
Arrestin-AP2 inh = inhibitors of human beta-arrestin and AP2 interaction; inhibition, % at 10 µM; actives 0.31% (n = 340,000); FITC-arrestin peptide / GST-AP2 beads, flow cytometry; AP2 beta2 appendage carries R879A mutation;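 active = inhibition above a set limit, near 3 SD of compounds lacking own fluorescence, cut at about 54% in these data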;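 note: plate controls were DMSO wells for no effect and 5 µM unlabelled arrestin peptide for full effect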
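System: GST-AP2 R879A glutathione beads. Medium: PBS with 0.05% Tween 20 and 0.1% BSA. Also added: FITC-arrestin peptide, 50 nM. Incubation: 12 min plus 1 h, RT. Measured by: high-throughput flow cytometry of beads, ex 488, em 535 nm. Evaluation: percent drop in bead-associated FITC signal.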
NTR1 ag = NTR1 (human) agonism. activation, % at 20 µM. NTR1-U2OS beta-arrestin-GFP spot imaging, agonist mode. P30989. actives 0.17% (n = 330,000);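 active = activation at or above 40% of the spot to cytoplasm intensity ratio, with at least 20 cells analyzed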;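 note: 0% = DMSO without peptide and 100% = 100 nM NTR1 peptide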
PLC-gamma1 inh = PLC-gamma1 (human) inhibition, primary screen; actives 0.84% (n = 370,000); P19174; AID 720700; purified PLC-gamma1, fluorogenic substrate, fluorescence; inhibition, % at 12.2 µM; in the data active = inhibition above about 9.5%
Target sequence (P19174 whole entry, looked up): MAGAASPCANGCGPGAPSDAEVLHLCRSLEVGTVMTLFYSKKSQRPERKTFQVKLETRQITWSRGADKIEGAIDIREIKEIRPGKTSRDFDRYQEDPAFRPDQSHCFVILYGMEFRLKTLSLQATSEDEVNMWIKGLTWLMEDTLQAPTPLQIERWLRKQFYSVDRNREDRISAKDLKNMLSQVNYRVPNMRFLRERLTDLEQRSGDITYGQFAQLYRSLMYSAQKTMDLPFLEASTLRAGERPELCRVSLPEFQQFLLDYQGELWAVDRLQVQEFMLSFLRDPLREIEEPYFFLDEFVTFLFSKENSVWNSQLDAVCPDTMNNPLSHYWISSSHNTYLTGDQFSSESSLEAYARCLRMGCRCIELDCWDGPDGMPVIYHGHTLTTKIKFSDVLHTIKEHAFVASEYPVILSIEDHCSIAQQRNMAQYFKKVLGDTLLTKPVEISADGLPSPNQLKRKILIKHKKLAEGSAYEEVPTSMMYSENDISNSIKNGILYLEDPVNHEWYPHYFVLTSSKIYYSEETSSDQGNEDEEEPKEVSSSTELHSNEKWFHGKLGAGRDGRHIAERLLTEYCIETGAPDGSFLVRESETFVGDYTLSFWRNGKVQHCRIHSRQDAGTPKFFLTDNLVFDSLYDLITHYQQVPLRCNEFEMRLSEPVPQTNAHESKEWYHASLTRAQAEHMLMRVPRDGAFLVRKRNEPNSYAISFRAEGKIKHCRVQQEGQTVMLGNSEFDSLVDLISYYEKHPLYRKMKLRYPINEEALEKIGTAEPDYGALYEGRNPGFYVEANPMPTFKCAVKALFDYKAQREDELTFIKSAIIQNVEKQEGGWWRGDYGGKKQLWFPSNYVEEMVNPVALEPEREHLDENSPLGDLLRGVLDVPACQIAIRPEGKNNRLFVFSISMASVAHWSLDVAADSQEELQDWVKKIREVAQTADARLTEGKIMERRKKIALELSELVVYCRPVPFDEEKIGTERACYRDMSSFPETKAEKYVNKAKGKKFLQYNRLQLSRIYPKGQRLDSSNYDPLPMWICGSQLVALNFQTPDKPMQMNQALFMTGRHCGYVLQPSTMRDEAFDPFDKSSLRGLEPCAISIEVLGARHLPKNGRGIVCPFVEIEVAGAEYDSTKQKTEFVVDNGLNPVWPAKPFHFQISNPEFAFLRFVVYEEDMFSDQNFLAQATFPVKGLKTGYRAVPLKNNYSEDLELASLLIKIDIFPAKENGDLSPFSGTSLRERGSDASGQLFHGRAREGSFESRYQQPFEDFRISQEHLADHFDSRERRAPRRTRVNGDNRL
PLCb3 inh = inhibitors of human phospholipase C beta3 | actives 0.18% (n = 370,000) | Purified PLC-beta3, fluorogenic substrate, fluorescence | AID 720704 | inhibition, % at 12.2 µM; in the data active = inhibition above about 11%;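 note: 0% = median of compound wells on plate and 100% = full blocker control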
Arr AP2 CP1 = inhibitors of human beta-arrestin and AP2 interaction; shares compounds with Arrestin-AP2 inh; actives 2% (n = 1,300); inhibition, % at 10 µM; GST-AP2 beads, FITC arrestin peptide binding, flow cytometry; GST-fused beta2-adaptin appendage, R879A mutant;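 active = inhibition above a set limit, roughly 3 SD of non-fluorescent compound noise, cut at about 38% in these data; inactive = inhibition at or below that limit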;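 note: loss of bead fluorescence from 50 nM FITC arrestin peptide bound to appendage; 0% = negative control wells and 100% = excess unlabelled arrestin peptide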
GST GSH counter = disrupts GST binding to glutathione beads, arrestin-AP2 artifact | shares compounds with Arrestin-AP2 inh | GST-fluorescein binding to GSH beads, fluorescence, counter-screen | inhibition, % at 10 µM | actives 2% (n = 1,300);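 active = inhibition above 50%, about 3 SD of the inhibition seen with non-fluorescent compounds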;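 note: fluorescein maleimide labelled GST captured on 4 micron glutathione beads; higher means more loss of bead fluorescence from quenching or blocked binding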
An asterisk follows results filed as active. Rows were chosen to be rich in hits. Some 1.3% of all compounds tested hit in one or more screens of this group.

Results for CCNC(=O)COc1ccc(/C=N/NC(=O)c2cccnc2)cc1OC ?
Arrestin-AP2 inh: -4.3; NTR1 ag: 1.9; PLC-gamma1 inh: -6.2; PLCb3 inh: -10.7

How did O=C(NC1CCCC1)C1CCN(S(=O)(=O)c2ccc3[nH]c(=O)oc3c2)CC1 do in these assays?
PLC-gamma1 inh: -2.2; PLCb3 inh: -1.1

Results for COc1ccc(C(=O)NCC2CCN(C(=O)C(=O)c3cc4ccccc4o3)CC2)c(OC)c1 ?
PLC-gamma1 inh: -1.5; PLCb3 inh: 2.6

How did COc1ccc(NC(=O)c2ccc3nc[nH]c3c2)cc1 do in these assays?
Arrestin-AP2 inh: 60.4*; NTR1 ag: 0.9; PLC-gamma1 inh: 3.1; PLCb3 inh: -4.2; Arr AP2 CP1: 13.7; GST GSH counter: 0.5

How did CCCNC(=O)COC(=O)c1ccccc1OCC(=O)Nc1ccc(Br)cc1 do in these assays?
Arrestin-AP2 inh: 34.1; NTR1 ag: 0.6; PLC-gamma1 inh: -1.3; PLCb3 inh: 1.6

How did COc1ccc(Cl)cc1NC(=O)CN(C)C(=O)C1CC(=O)N(Cc2ccc(C)cc2)C1 (stereo not drawn) do in these assays?
Arrestin-AP2 inh: 1.9; NTR1 ag: -0.2; PLC-gamma1 inh: -1.7; PLCb3 inh: -0.5

Results for COC(=O)Cc1ccc(NC(=S)N2CCN(C)CC2)cc1 ?
Arrestin-AP2 inh: -3.6; NTR1 ag: -0.4; PLC-gamma1 inh: 4.3; PLCb3 inh: -1.4

What do the screens show for `COc1ccc(NC(=O)CCCn2c(=S)[nH]c3ccccc3c2=O)cc1`?
Arrestin-AP2 inh: 2.4; NTR1 ag: -0.7; PLC-gamma1 inh: 2.6; PLCb3 inh: 0.1

Results for Cc1cccc2c1c1ccc3c(c1n2C)C(=O)C=CC3=O ?
Arrestin-AP2 inh: 67.2*; PLC-gamma1 inh: -38.8; PLCb3 inh: -59.5; Arr AP2 CP1: 49.4*; GST GSH counter: 0.2

How did Cc1cc(C)n(CC(=O)O)c(=O)c1[N+](=O)[O-] do in these assays?
Arrestin-AP2 inh: 66.0*; NTR1 ag: 1.6; PLC-gamma1 inh: 1.7; PLCb3 inh: -5.7; Arr AP2 CP1: -10.7; GST GSH counter: -2.2

How did CC(C)CNC(=O)OCc1cn(Cc2cccc(Cl)c2)nn1 do in these assays?
PLC-gamma1 inh: 3.7; PLCb3 inh: 1.5

What do the screens show for `O=C(OCC#CCSc1nnc(-c2cccc3ccccc23)o1)c1cccc(C(F)(F)F)c1`?
PLC-gamma1 inh: -2.1; PLCb3 inh: -0.1

What do the screens show for `COc1ccccc1CC(=O)Nc1cc2oc3ccccc3c2cc1OC`?
Arrestin-AP2 inh: 54.2*; NTR1 ag: 2.2; PLC-gamma1 inh: 4.1; PLCb3 inh: 5.6; Arr AP2 CP1: -3.4; GST GSH counter: -24.0

How did NC(=O)SCC(=O)Nc1cccc(Cl)c1 do in these assays?
Arrestin-AP2 inh: 81.8*; NTR1 ag: 1.4; PLC-gamma1 inh: 5.1; PLCb3 inh: 4.9; Arr AP2 CP1: 19.1; GST GSH counter: 10.1

Results for COc1ccc(OC)c(NC(=O)Nc2cnccn2)c1 ?
Arrestin-AP2 inh: 56.0*; NTR1 ag: 0.4; PLC-gamma1 inh: 0.1; PLCb3 inh: -7.0; Arr AP2 CP1: 7.4; GST GSH counter: 4.0

How did CCOC(=O)C1=C(COC(=O)CCC(=O)c2ccc(C)cc2)NC(=O)NC1C (stereo not drawn) do in these assays?
Arrestin-AP2 inh: -0.5; NTR1 ag: 2.3; PLC-gamma1 inh: 3.2; PLCb3 inh: -3.8; Arr AP2 CP1: -3.6; GST GSH counter: -12.5

Results for O=C(CCc1cccc(Cl)c1)NC1CCCN(Cc2ccccc2F)C1 (stereo not drawn) ?
Arrestin-AP2 inh: -3.4; NTR1 ag: 0.1; PLC-gamma1 inh: 3.8; PLCb3 inh: -3.9

What do the screens show for `CN(C)S(=O)(=O)c1ccc(N2CCCC2)c(C(=O)NNC(=O)c2ccccc2)c1`?
Arrestin-AP2 inh: 63.6*; NTR1 ag: 0.0; PLC-gamma1 inh: -1.6; PLCb3 inh: -8.3; Arr AP2 CP1: -0.4; GST GSH counter: 4.0

Results for c1ccc(OCc2nnnn2-c2ccccc2)cc1 ?
Arrestin-AP2 inh: 2.9; NTR1 ag: 0.9; PLC-gamma1 inh: -0.3; PLCb3 inh: 1.6

How did CCOc1ncccc1C(=O)Nc1ccc(OC)c(S(=O)(=O)N2CCOCC2)c1 do in these assays?
Arrestin-AP2 inh: -0.1; NTR1 ag: 0.3; PLC-gamma1 inh: 5.1; PLCb3 inh: -2.7; Arr AP2 CP1: 1.3; GST GSH counter: 3.5

What do the screens show for `CCN(CC(=O)Nc1ccc(OC)cc1)C(=O)Cc1cccs1`?
Arrestin-AP2 inh: 55.5*; NTR1 ag: 1.6; PLC-gamma1 inh: -5.3; PLCb3 inh: -11.3; Arr AP2 CP1: -2.7; GST GSH counter: -4.5

Results for CC(C)Cn1c(N)c(C(=O)CSc2nc3ccccc3n2C)c(=O)n(C)c1=O ?
Arrestin-AP2 inh: 30.1; NTR1 ag: 2.1; PLC-gamma1 inh: 1.1; PLCb3 inh: 2.6

How did CCN(CC)c1ccc(C(=O)OCC(=O)Nc2cc3oc4ccccc4c3cc2OC)cc1 do in these assays?
Arrestin-AP2 inh: 36.9; NTR1 ag: 1.0; PLC-gamma1 inh: 1.5; PLCb3 inh: 0.5; Arr AP2 CP1: -12.7; GST GSH counter: -4.7

Results for Cc1ccc(-n2c(Cc3cccs3)nnc2SCC(=O)Nc2ccc(OCc3ccccc3)cc2)cc1 ?
PLC-gamma1 inh: -0.7; PLCb3 inh: 0.8

Results for COC1=C[C@H](C(=O)N[C@H]2CCCC[C@@H]2NC(C)=O)[C@@]2(C)Cc3ccccc3[C@H]2CC1=O ?
PLC-gamma1 inh: 0.5; PLCb3 inh: -2.0

What do the screens show for `Cc1c(Cl)cccc1NC(=O)Nc1cnccn1`?
Arrestin-AP2 inh: -0.9; NTR1 ag: 1.3; PLC-gamma1 inh: 1.1; PLCb3 inh: -8.9; Arr AP2 CP1: -6.4; GST GSH counter: 3.1

What do the screens show for `CCCC(=O)N1CCC[C@]2(CC[C@H](CCC(C)=O)O2)C1`?
PLC-gamma1 inh: 2.4; PLCb3 inh: 4.5

How did COc1ccc(NC(=O)N(CCN2CCCC2)Cc2cc3cc(OC)c(OC)cc3[nH]c2=O)cc1 do in these assays?
Arrestin-AP2 inh: 86.5*; NTR1 ag: -0.1; PLC-gamma1 inh: -10.1; PLCb3 inh: -9.2; Arr AP2 CP1: 4.7; GST GSH counter: -8.2

What do the screens show for `COc1ccccc1-n1cnc2c(c1=O)c1nc3ccccc3nc1n2CCc1ccccc1`?
Arrestin-AP2 inh: 72.9*; NTR1 ag: 8.2; PLC-gamma1 inh: 1.2; PLCb3 inh: -0.8; Arr AP2 CP1: 0.7; GST GSH counter: 68.1*

What do the screens show for `Cc1nc2c(C)cccn2c(=O)c1NC(=O)c1cccs1`?
Arrestin-AP2 inh: 65.7*; NTR1 ag: -0.4; PLC-gamma1 inh: -0.1; PLCb3 inh: 3.9; Arr AP2 CP1: 5.9; GST GSH counter: 4.7

What do the screens show for `O=C(CCSCCC(=O)Nc1c(F)c(F)c(F)c(F)c1F)Nc1c(F)c(F)c(F)c(F)c1F`?
Arrestin-AP2 inh: 58.1*; NTR1 ag: 0.0; PLC-gamma1 inh: -0.2; PLCb3 inh: -3.0; Arr AP2 CP1: -7.8; GST GSH counter: -3.9

What do the screens show for `O=C(Nc1ccc(F)cc1)N(CCCN1CCOCC1)Cc1cc2cc3c(cc2[nH]c1=O)OCO3`?
Arrestin-AP2 inh: 67.6*; NTR1 ag: -0.9; PLC-gamma1 inh: -6.9; PLCb3 inh: -12.1; Arr AP2 CP1: -6.5; GST GSH counter: -5.6
